# Laboratory results from ChEMBL document CHEMBL1129409, “5-HT1D receptor agonist properties of novel 2-[5-[[(trifluoromethyl)sulfonyl]oxy]indolyl]ethylamines and their use as synthetic intermediates” (J Med Chem, 1996).
# Assays:
# Rattus norvegicus [1] = assay: 5-HTP accumulation in Rat brain accumbens when Reserpine given 24 hr before decapitation & 45 & 30 min before 10 umol/kg test drug; assay type: functional
# Outline: (§1)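 Rats reserpinized (5 mg/kg ip) 24 h before test compound (10 µmol/kg sc in saline, 1.0 mL/kg). NSD 1015 (100 mg/kg) given 15 min after test compound; decapitation 30 min later. Regions stored at -70 °C, homogenized in TCA, supernatant analysed by HPLC-electrochemical detection. Output is 5-HTP in µg/g wet tissue, mean ± SEM (striatum n=8, others n=4); one-way ANOVA with post hoc t-test.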
# [2] = biological target: T1, 5-hydroxytryptamine receptor 1D (Homo sapiens, UniProt P28221); assay: Ratio of receptor binding affinities of 5-hydroxytryptamine 1D receptor alpha vs 5-hydroxytryptamine 1D receptor beta
# Target sequence in this assay (P28221 whole entry): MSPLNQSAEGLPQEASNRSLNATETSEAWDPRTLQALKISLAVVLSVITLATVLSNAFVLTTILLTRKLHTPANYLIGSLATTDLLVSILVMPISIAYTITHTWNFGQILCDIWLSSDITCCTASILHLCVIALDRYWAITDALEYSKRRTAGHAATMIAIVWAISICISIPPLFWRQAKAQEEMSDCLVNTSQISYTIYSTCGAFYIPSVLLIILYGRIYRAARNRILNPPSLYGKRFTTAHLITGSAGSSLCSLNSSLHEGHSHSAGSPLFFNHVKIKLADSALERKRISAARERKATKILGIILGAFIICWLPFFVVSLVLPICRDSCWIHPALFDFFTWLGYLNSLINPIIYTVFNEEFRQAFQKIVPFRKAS
# Rattus norvegicus [3] = assay: 5-HTP accumulation in Rat brain striatum when Reserpine given 24 hr before decapitation & 45 & 30 min before 10 umol/kg test drug; assay type: functional; outline: as §1
# [4] = biological target: T2, 5-hydroxytryptamine receptor 1A (Homo sapiens, UniProt P08908); assay: Compound was tested for binding affinity against cloned human 5-hydroxytryptamine 1A receptor expressed in CHO-K1 cells.; assay type: cell-based
# T2 sequence (P08908 whole entry): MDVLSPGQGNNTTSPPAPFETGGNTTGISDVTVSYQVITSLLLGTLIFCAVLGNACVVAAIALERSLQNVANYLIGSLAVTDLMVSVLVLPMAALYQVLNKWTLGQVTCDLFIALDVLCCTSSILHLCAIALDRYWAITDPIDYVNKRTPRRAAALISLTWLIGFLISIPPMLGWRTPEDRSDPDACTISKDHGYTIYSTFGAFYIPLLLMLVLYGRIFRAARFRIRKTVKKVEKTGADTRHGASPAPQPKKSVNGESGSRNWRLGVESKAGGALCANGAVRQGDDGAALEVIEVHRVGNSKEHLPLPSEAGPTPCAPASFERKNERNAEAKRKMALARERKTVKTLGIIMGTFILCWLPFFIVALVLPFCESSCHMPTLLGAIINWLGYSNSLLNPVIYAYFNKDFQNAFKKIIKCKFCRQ
# Outline: (§2)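 CHO cell membranes expressing cloned human 5-HT1A, 5-HT1Dα or 5-HT1Dβ receptors, or rat D2 receptors (20-60 µg protein). Buffers at pH 7.4: 50 mM Tris/5 mM MgCl2 (5-HT1A); the same with 0.1% ascorbic acid (5-HT1D); 20 mM HEPES/10 mM MgSO4 (D2). Nonspecific binding defined with lisuride, serotonin and haloperidol respectively. 11 concentrations in duplicate, 1 h at room temperature (5-HT1D protected from light), filtration.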
# [5] = Distribution coefficient (LogD) of compound reported; assay type: physicochemical; conditions: octanol/water
# Outline: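 log D calculated with Pallas version 1.2.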
# Cavia porcellus [6] = assay: The level of 5-HT (prefrontal cortex) measured by means of HPCL with electrochemical detection methods at 12.5 (umol/kg, sc); assay type: functional
# Outline: (§3)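 Male Dunkin-Hartley guinea pigs dosed sc in 0.25% methylcellulose (citric acid added for free bases), 5 mL/kg. Decapitated 60 min after dosing; prefrontal cortex and hypothalamus dissected on ice and stored at -80 °C. 5-HT and 5-HIAA measured by HPLC-electrochemical detection. Expressed as % of vehicle controls, mean ± SEM (n=4-5); ANOVA with Fisher's PLSD.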
# Cavia porcellus [7] = assay: The level of 5-HIAA (prefrontal cortex) measured by means of HPCL with electrochemical detection methods at 50(umol/kg, sc); assay type: functional; outline: as §3
# Cavia porcellus [8] = assay: The level of 5-HIAA (hypothalamus) measured by means of HPCL with electrochemical detection methods at 12.5 (umol/kg, sc); assay type: functional; outline: as §3
# Cavia porcellus [9] = assay: The level of 5-HT (hypothalamus) measured by means of HPCL with electrochemical detection methods at 12.5 (umol/kg, sc); assay type: functional; outline: as §3
# [10] = biological target: T1, 5-hydroxytryptamine receptor 1D; assay: (§4) Compound was tested for binding affinity against cloned human 5-hydroxytryptamine 1D receptor alpha expressed in CHO-K1 cells.; assay type: cell-based; outline: as §2
# Target sequence in this assay (P28221 whole entry): as the sequence (P28221 whole entry) above
# Cavia porcellus [11] = assay: Effect of 50(umol/kg, sc) compound on guinea pig rectal temperature (Hypothermia); assay type: functional
# Outline: (§5)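 Male guinea pigs housed individually at least 1 h before testing, groups of five. Compound given sc in 0.25% methylcellulose (equimolar citric acid for free bases), 5 mL/kg. Rectal probe inserted 3-4 cm; temperature read before dosing and at 60 min. Reported as change from the 0 min value, mean ± SEM (n=4-5).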
# Rattus norvegicus [12] = assay: 5-HTP accumulation in Rat brain frontal cortex when Reserpine given 24 hr before decapitation & 45 & 30 min before 10 umol/kg test drug; assay type: functional; outline: as §1
# Rattus norvegicus [13] = assay: 5-HTP accumulation in Rat brain hippocampus when Reserpine given 24 hr before decapitation & 45 & 30 min before 10 umol/kg test drug; assay type: functional; outline: as §1
# Cavia porcellus [14] = assay: The level of 5-HT (hypothalamus) measured by means of HPCL with electrochemical detection methods at 50(umol/kg, sc); assay type: functional; outline: as §3
# D(2) dopamine receptor = D(2) dopamine receptor (Rattus norvegicus, UniProt P61169); assay: Binding affinity for rat dopamine D2 receptor expressed in CHO-K1 cells; assay type: cell-based
# Outline: as §2, with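 “protein). Radioligands: [3H]-8-OH-DPAT (5-HT1A), [3H]-5-HT (5-HT1D), [3H]U-86170 (D2).” for “protein).”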
# [15] = biological target: T3, 5-hydroxytryptamine receptor 1B (Homo sapiens, UniProt P28222); assay: Compound was tested for binding affinity against human 5-hydroxytryptamine 1D receptor beta clones expressed in human embryonic kidney (HEK 293) cells line.; assay type: cell-based, HEK293
# Outline: (§6)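 HEK 293 microsomal membranes expressing human 5-HT1Dα or 5-HT1Dβ, in 50 mM Tris-HCl buffer with 4 mM CaCl2, 0.1% ascorbic acid, pargyline and leupeptine. [3H]-5-HT (final 0.01-150 nM) incubated with membranes and displacer for 30 min at 25 °C. Glass-fibre filtration, then scintillation counting. Nonspecific binding taken with 10^-5 M 5-HT. Nonlinear least-squares fitting (EBDA/LIGAND); mean ± SEM, n=3.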
# Cavia porcellus [16] = assay: Effect of 12.5 (umol/kg, sc) compound on guinea pig rectal temperature (Hypothermia); assay type: functional; outline: as §5
# Cavia porcellus [17] = assay: The level of 5-HIAA(prefrontal cortex) measured by means of HPCL with electrochemical detection methods at 12.5 (umol/kg, sc); assay type: functional; outline: as §3
# [18] = biological target: T3, 5-hydroxytryptamine receptor 1B; assay: Compound was tested for binding affinity against cloned human 5-hydroxytryptamine 1D receptor beta expressed in CHO-K1 cells.; assay type: cell-based
# Cavia porcellus [19] = assay: The level of 5-HIAA (hypothalamus) measured by means of HPCL with electrochemical detection methods at 50(umol/kg, sc); assay type: functional; outline: as §3
# [20] = biological target: T1, 5-hydroxytryptamine receptor 1D; assay: Compound was tested for binding affinity against human 5-hydroxytryptamine 1D receptor alpha clones expressed in human embryonic kidney (HEK 293) cells line.; assay type: cell-based, HEK293; outline: as §6
# Target sequence in this assay (P28221 whole entry): as the sequence (P28221 whole entry) above
# Cavia porcellus [21] = assay: The level of 5-HT (prefrontal cortex) measured by means of HPCL with electrochemical detection methods at 50(umol/kg, sc); assay type: functional; outline: as §3
# [22] = biological target: T3, 5-hydroxytryptamine receptor 1B; assay: Compound was tested for binding affinity against cloned human 5-HT1D beta receptor expressed in CHO-K1 cells.; assay type: cell-based
# Outline: as §2, with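 “protein). Radioligands: [3H]-8-OH-DPAT (5-HT1A), [3H]-5-HT (5-HT1D), [3H]U-86170 (D2).” for “protein).”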
# [23] = biological target: T1, 5-hydroxytryptamine receptor 1D; assay: as §4; assay type: cell-based; remark: listed apart in the source
# Outline: as §2, with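 “protein). Radioligands: [3H]-8-OH-DPAT (5-HT1A), [3H]-5-HT (5-HT1D), [3H]U-86170 (D2).” for “protein).”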
# [24] = biological target: T1, 5-hydroxytryptamine receptor 1D; assay: Displacement of [3H]-5-HT from human 5-hydroxytryptamine 1D receptor alpha expressed in HEK 293 cells; assay type: cell-based, HEK293; outline: as §6
# Target sequence in this assay (P28221 whole entry): as the sequence (P28221 whole entry) above
# Cavia porcellus [25] = assay: The level of 5-HIAA (prefrontal cortex) measured by means of HPCL with electrochemical detection methods at 25 (umol/kg, sc); assay type: functional; outline: as §3
# Cavia porcellus [26] = assay: The level of 5-HIAA (hypothalamus) measured by means of HPCL with electrochemical detection methods at 25 (umol/kg, sc); assay type: functional; outline: as §3
# Cavia porcellus [27] = assay: The level of 5-HT (hypothalamus) measured by means of HPCL with electrochemical detection methods at 25 (umol/kg, sc); assay type: functional; outline: as §3
# Cavia porcellus [28] = assay: Effect of 25 (umol/kg, sc) compound on guinea pig rectal temperature (Hypothermia); assay type: functional; outline: as §5
# Cavia porcellus [29] = assay: The level of 5-HT (prefrontal cortex) measured by means of HPCL with electrochemical detection methods at 25 (umol/kg, sc); assay type: functional; outline: as §3
# T3 sequence (P28222 whole entry): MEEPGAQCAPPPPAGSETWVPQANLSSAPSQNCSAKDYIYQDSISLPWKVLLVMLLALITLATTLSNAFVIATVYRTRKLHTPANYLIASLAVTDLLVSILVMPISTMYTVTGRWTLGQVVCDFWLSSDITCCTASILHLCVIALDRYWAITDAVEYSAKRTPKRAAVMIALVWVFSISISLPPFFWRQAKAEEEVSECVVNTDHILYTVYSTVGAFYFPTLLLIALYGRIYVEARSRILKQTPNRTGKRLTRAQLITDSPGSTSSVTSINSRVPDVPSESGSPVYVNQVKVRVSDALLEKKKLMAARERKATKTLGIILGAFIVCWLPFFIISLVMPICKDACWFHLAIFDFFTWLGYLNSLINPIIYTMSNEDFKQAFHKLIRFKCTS
# Chain of D(2) dopamine receptor (P61169 whole entry): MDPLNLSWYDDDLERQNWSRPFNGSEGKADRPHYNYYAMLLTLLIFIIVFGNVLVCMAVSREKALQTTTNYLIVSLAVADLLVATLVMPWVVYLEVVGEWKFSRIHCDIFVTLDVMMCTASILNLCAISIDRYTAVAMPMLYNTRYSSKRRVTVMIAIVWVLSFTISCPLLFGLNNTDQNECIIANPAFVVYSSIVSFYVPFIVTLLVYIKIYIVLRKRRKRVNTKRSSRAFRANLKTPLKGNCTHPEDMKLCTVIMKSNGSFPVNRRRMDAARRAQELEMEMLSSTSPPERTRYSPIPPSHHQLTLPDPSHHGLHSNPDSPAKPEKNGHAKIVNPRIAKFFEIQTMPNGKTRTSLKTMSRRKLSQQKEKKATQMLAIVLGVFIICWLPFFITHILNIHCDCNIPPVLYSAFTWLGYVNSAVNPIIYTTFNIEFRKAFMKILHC
smiles,measurement,setting,value
CN(C)CCc1c[nH]c2ccc(OS(=O)(=O)C(F)(F)F)cc12,5-HTP accumulation,Rattus norvegicus [1],0.4 µg/g
same,Accumulation,Rattus norvegicus [1],81.6%
same,Ratio,[2],10
same,5-HTP accumulation,Rattus norvegicus [3],0.28 µg/g
same,Accumulation,Rattus norvegicus [3],75.7%
same,Ki,[4],40 nM
same,logD,[5],1.41
same,Others,Cavia porcellus [6],104%
same,Others,Cavia porcellus [7],46%
same,Others,Cavia porcellus [8],66%
same,Others,Cavia porcellus [9],97%
same,Ki,[10],3.2 nM
same,Others,Cavia porcellus [11],-1.72
same,5-HTP accumulation,Rattus norvegicus [12],0.37 µg/g
same,Accumulation,Rattus norvegicus [12],78.8%
same,5-HTP accumulation,Rattus norvegicus [13],0.28 µg/g
same,Accumulation,Rattus norvegicus [13],100%
same,Others,Cavia porcellus [14],123%
same,Ki,D(2) dopamine receptor,538 nM
same,IC50,[15],98 nM
same,Others,Cavia porcellus [16],-1.7
same,Others,Cavia porcellus [17],59%
same,Ki,[18],32 nM
same,Others,Cavia porcellus [19],54%
same,IC50,[20],8.4 nM
same,Others,Cavia porcellus [21],129%
CCCN(CCC)CCc1c[nH]c2ccc(OS(=O)(=O)C(F)(F)F)cc12,Ratio,[2],1.3
same,Ki,[4],23 nM
same,logD,[5],2.21
same,Ki,[10],190 nM
same,Ki,D(2) dopamine receptor,502 nM
same,IC50,[15],660 nM
same,Ki,[22],246 nM
same,IC50,[20],170 nM
CCN(CC)CCc1c[nH]c2ccc(OS(=O)(=O)C(F)(F)F)cc12,Ratio,[2],14.3
same,Ki,[4],27 nM
same,logD,[5],1.31
same,Ki,[10],12 nM
same,Ki,[23],171 nM
same,Ki,D(2) dopamine receptor,637 nM
same,IC50,[15],530 nM
same,IC50,[20],21 nM
CN(C)CCc1c[nH]c2ccc(OCc3ccccc3)cc12,logD,[5],2.28
same,IC50,[24],25 nM
same,IC50,[23],76 nM
CCN(CC)CCc1c[nH]c2ccc(OCc3ccccc3)cc12,logD,[5],2.18
same,IC50,[24],110 nM
same,IC50,[23],110 nM
CNS(=O)(=O)Cc1ccc2[nH]cc(CCN(C)C)c2c1,Others,Cavia porcellus [25],129%
same,Others,Cavia porcellus [26],133%
same,Others,Cavia porcellus [27],122%
same,Others,Cavia porcellus [28],-0.14
same,Others,Cavia porcellus [29],119%
same,Ki,D(2) dopamine receptor,> 218 nM
